The RNAGym collection of RNA variant scans (doi:10.1126/science.aae0568)
Fewer inactive variants are shown than the library holds.

B1: tRNA (parent)
chain: GUUCCGUUGGCGUAAUGGUAACGCGUCUCCCUCCUAAGGAGAAGACUGCGGGUUCGAGUCCCGUACGGAACG

Variants of: B1
Assay: yeast fitness relative to wild type (ratio to wild type); higher = fitter; tRNA-Arg(CCU), competitive growth, 37 C, YPD
How it was run: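 Amplicons of the tRNA-Arg(CCU) gene were sequenced, 100-nucleotide paired-end, from the start population and from each end population of a pooled yeast competition. The competition, in six parallel replicates, lasted 24 hours in YPD at 37°C. Fitness relative to wild type was calculated from changes in genotype frequencies. Genotypes had to have ≥ 100 starting reads, and estimates < 0.5 were set to 0.5.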
C5A G6A showed a yeast fitness of 0.808. Work on C5A C55U yielded a yeast fitness of 0.707. In the case of C5A C55A, the yeast fitness is reported as 0.655. C5A G6C A37G G52A C55G gave a yeast fitness of at most 0.5. C5A G17A C24U A36C showed a yeast fitness of 0.538. For C5A C22A C24A U26C, the yeast fitness was at most 0.5. C5A C24G showed a yeast fitness of 0.621. In the case of C5A C24U, the yeast fitness is reported as 0.71. Variant C5A G10C U26C has a yeast fitness of 0.518. C5A G10A G39A U53G showed a yeast fitness of at most 0.5. With C5A A21G A65U the yeast fitness was 0.655. Work on C5A C22G U26A A57C G67A A69U yielded a yeast fitness of at most 0.5. C5A A37U C49U showed a yeast fitness of at most 0.5. With C5A G17C C46G C55U the yeast fitness was at most 0.5. With C5A C30U U54A the yeast fitness was 0.537. Work on C5A C46A G56C yielded a yeast fitness of at most 0.5. Variant C5A A21G C31A has a yeast fitness of 0.642. Variant C5A C31U C34U C60G G63A has a yeast fitness of at most 0.5. With C5A C30A A57G the yeast fitness was 0.565. C5A C33G C34A A40C gave a yeast fitness of 0.567. Variant C5A C22U G39A A69U has a yeast fitness of at most 0.5. In the case of C5A A43C A65U, the yeast fitness is reported as at most 0.5. With C5A A70C the yeast fitness was 0.982. For C5A A70U, the yeast fitness was 0.822. C5A C27A C34G U59C gave a yeast fitness of 0.539. In the case of C5A C24U U35C C61A, the yeast fitness is reported as at most 0.5. C5A C24U G51A showed a yeast fitness of at most 0.5. For C5A A45U A69U, the yeast fitness was 0.801. For C5A A40U G67A, the yeast fitness was 0.659. C5A G25A G58C C66U gave a yeast fitness of at most 0.5. With C5A G18C G67C the yeast fitness was 0.561. C5A A43G showed a yeast fitness of 0.903. Work on C5A A43C yielded a yeast fitness of 0.987. In the case of C5A A43U, the yeast fitness is reported as 0.783. With C5A A21C C30G C55G A70G the yeast fitness was at most 0.5. Variant C5A G9A U32C has a yeast fitness of 0.602. With C5A A37G G51C C61G the yeast fitness was at most 0.5. For C5A G39C C46G, the yeast fitness was 0.547. For C5A C34A A43C A45C C46U, the yeast fitness was 0.593. C5A G39A C49U G67A gave a yeast fitness of at most 0.5. With C5A C11G A45C C66G G68C the yeast fitness was at most 0.5. C5A G18A C30U G48C G68C showed a yeast fitness of 0.54. For C5A C55U G63A G67C, the yeast fitness was at most 0.5. Variant C5A A42U has a yeast fitness of 0.767. C5A A42G gave a yeast fitness of 0.964. C5A A42C gave a yeast fitness of 0.842. C5A G6C C11G C22U C46U G56A gave a yeast fitness of at most 0.5. With C5A C11A A42U U53A A57C A65G the yeast fitness was at most 0.5. For C5A C49A U53G, the yeast fitness was at most 0.5. In the case of C5A C22U U53C U59G C61G C62U, the yeast fitness is reported as at most 0.5. Work on C5A C46A A69U yielded a yeast fitness of 0.738. In the case of C5A C33G A65U, the yeast fitness is reported as at most 0.5. Variant C5A A40U G48C G63A has a yeast fitness of at most 0.5. Variant C5A G10A C49A has a yeast fitness of at most 0.5. C5A A21C A43U C46G C61G showed a yeast fitness of at most 0.5. Variant C5A G38A C49U has a yeast fitness of 0.57. Work on C5A A21G C24U A45U A57U yielded a yeast fitness of 0.603. C5A C27U G39C C49U gave a yeast fitness of 0.526. Variant C5A G39C G63A has a yeast fitness of at most 0.5. Variant C5A A37C C49A has a yeast fitness of at most 0.5. Variant C5A C46U C55U has a yeast fitness of 0.763. Variant C5A C29G G41A A43U has a yeast fitness of 0.659. C5A G12A C33G showed a yeast fitness of 0.646. Work on C5A A65C A70C yielded a yeast fitness of 0.675. Variant C5A A21U U32A G50A C60G has a yeast fitness of at most 0.5. Variant C5A A36G has a yeast fitness of 0.886. C5A C31U G68A showed a yeast fitness of 0.639. C5A A21C C27A gave a yeast fitness of 0.568. C5A C22G C27G A36U A40C G67A gave a yeast fitness of at most 0.5. Variant C5A C11A G17C A43U U59A has a yeast fitness of at most 0.5. In the case of C5A C30U C62G G68A, the yeast fitness is reported as at most 0.5. Variant C5A C29A A45U C62G C66G has a yeast fitness of at most 0.5. C5A G12A G18A A69C showed a yeast fitness of at most 0.5. For C5A G12A G50C, the yeast fitness was at most 0.5. For C5A C22U C27G C30G A45U C62A, the yeast fitness was at most 0.5. Variant C5A G9C A42C C49G G68A has a yeast fitness of at most 0.5. Variant C5A C11G C27A C34U G39A has a yeast fitness of 0.683. In the case of C5A C55A G56C, the yeast fitness is reported as at most 0.5. Work on C5A G25A yielded a yeast fitness of 1.03. Work on C5A G25C yielded a yeast fitness of 0.86. Work on C5A C27U G39A A40G yielded a yeast fitness of 0.577. C5A A40C G41A C46U G52C showed a yeast fitness of at most 0.5. In the case of C5A A37G A65U, the yeast fitness is reported as 0.532. Variant C5A G38C A42G has a yeast fitness of 0.582.
